Results on four molecules are retold here after ChEMBL document CHEMBL1124204, “Thiophene systems. 9. Thienopyrimidinedione derivatives as potential antihypertensive agents” (1988).

Test [1] deals with Rattus norvegicus. As to the kind of experiment: Intravenous dose required to produce a 50% inhibition of the phenylephrine pressor response in the spontaneously hypertensive rats. Format: functional. Put shortly:
(§1)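 Adult male SHR, anesthetized and bilaterally vagotomized. A carotid artery was cannulated for mean arterial pressure and a jugular vein for iv dosing. Phenylephrine pressor responses were measured before and after antagonist. The iv dose (μg/kg) giving 50% inhibition of the pressor response (ED50) was reported with fiducial limits.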

In test [2] the test system is Rattus norvegicus. Kind of test: Evaluated for blood pressure lowering activity in spontaneously hypertensive rats (maximum change of systolic blood pressure (SBP)) at a dose of 1.25 mg/kg. Format: functional, Artery. In short, it runs like this: (§2)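 Adult male SHR, conscious, restrained in a chamber at 32 °C. SBP measured indirectly by tail cuff with a pneumatic pulse transducer. After baseline, groups of 4–6 received a single oral gavage dose or vehicle (0.5% methylcellulose). SBP was read at 0.5, 1, 2, 3 and 4 h, and the maximum SBP change ± SEM was reported against the vehicle effect.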

The next test concerns Canis familiaris. As to the kind of experiment: Intravenous dose required to produce a 20-fold rightward shift in the phenylephrine dose-response curve in the dog. It is filed as functional, Canis lupus familiaris. In short, it runs like this: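 Mongrel dogs, anesthetized and bilaterally vagotomized. Mean arterial pressure was recorded via carotid cannula, and drug was given iv through the jugular vein. Phenylephrine dose–response curves were run before and after antagonist. The iv dose (μg/kg) producing a 20-fold rightward shift (DR20) was calculated; n = animals tested.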

The species named for test [3] is Rattus norvegicus. Kind of test: Peroral dose required to produce a 50 mmHg drop in systolic blood pressure (SBP) in the spontaneously hypertensive rats. Format: functional. The conditions noted are these: Artery, po. In short, it runs like this:
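Adult male SHR, conscious, tail-cuff indirect SBP at 32 °C. Groups of 4–6 were given single oral gavage doses of 0.5–20 mg/kg in 0.5% methylcellulose, with SBP followed over 4 h. The dose giving a 50 mmHg SBP fall (ED50SBP, mg/kg po) was calculated by regression analysis with 95% fiducial limits; n = animals tested.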

Test [4] relates to Rattus norvegicus. As to the kind of experiment: Evaluated for blood pressure lowering activity in the conscious spontaneously hypertensive rats (SHR) (time to peak (h)) at a dose of 1.25 mg/kg. It is filed as functional. Put shortly: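 Conscious adult male SHR in restrainers at 32 °C, with tail-cuff and pulse-transducer SBP recording. Groups of 4–6 got a single gavage dose in 0.5% methylcellulose or vehicle alone. SBP was sampled at 0.5, 1, 2, 3 and 4 h post-dose, and the time (h) at which the peak SBP change occurred was recorded.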

In test [5] the test system is Rattus norvegicus. Kind of test: Evaluated for blood pressure lowering activity in spontaneously hypertensive rats (maximum change of systolic blood pressure (SBP)) at a dose of 0.5 mg/kg. Format: functional, Artery. Put shortly:
as §2

Test [6] relates to Rattus norvegicus. As to the kind of experiment: Time to peak fall in systolic blood pressure in spontaneously hypertensive rats after oral administration of 0.5 mg/kg of the compound.
For test [7], the system named is Rattus norvegicus. As to the kind of experiment: Time to reach peak blood pressure lowering effect in spontaneously hypertensive rats after oral administration of 20 mg/kg of the compound.
Test [8] relates to Rattus norvegicus. Kind of test: Evaluated for blood pressure lowering activity in spontaneously hypertensive rats (maximum change of systolic blood pressure (SBP)) at a dose of 20 mg/kg. It is filed as functional, Artery. Put shortly: as §2
The subject of test [9] is Rattus norvegicus. As to the kind of experiment: Intravenous dose required to produce 50% inhibition of the phenylephrine pressor response in the spontaneously hypertensive rats. Format: functional. Put shortly:
as §1

`COc1ccccc1N1CCN(CCn2c(=O)[nH]c3ccccc3c2=O)CC1`: the figures for the ED50 in the test with Rattus norvegicus [1] and in the test filed under Rattus norvegicus [3] were 0.0033 mg/kg and 0.54 mg/kg, respectively. Also, in the test with Rattus norvegicus [2], the “Delta SBP” value is on record as -54 mmHg. Moreover, the DR20 in the test on Canis familiaris is 10 µg/kg. For the same molecule, the Time in the test with Rattus norvegicus [4] was determined as 0.5 h.
For the molecule `COc1ccccc1N1CCN(CCn2c(=O)[nH]c3cscc3c2=O)CC1.Cl`, the “Delta SBP” value in the test on Rattus norvegicus [5] was -83 mmHg. Also, the ED50 (commonly the dose at which the effect has come halfway, by size or by number of responders) turned out to be 0.0017 mg/kg in the test on Rattus norvegicus [1] and 0.21 mg/kg in the test listed under Rattus norvegicus [3]. Also, in the test with Canis familiaris, the DR20 was found to be 3 µg/kg. In the test with Rattus norvegicus [6], this molecule returned a Time of 0.5 h.
Molecule `COc1ccccc1N1CCN(CCn2c(=O)[nH]c3sc(C)c(C)c3c2=O)CC1` displayed a Time in the test on Rattus norvegicus [7] of 1 h. Moreover, in the test with Rattus norvegicus [8], the “Delta SBP” value is given as -50 mmHg.
In the case of `COc1cc2nc(N3CCN(C(=O)c4ccco4)CC3)nc(N)c2cc1OC` [PRAZOSIN], the ED50 in the test on Rattus norvegicus [9] was 0.0104 mg/kg; in the test filed under Rattus norvegicus [3] it was 0.22 mg/kg. In addition, the “Delta SBP” value in the test with Rattus norvegicus [2] was -60 mmHg. Moreover, the DR20 with Canis familiaris stood at 300 µg/kg. For the same molecule, the Time in the test on Rattus norvegicus [4] stood at 0.5 h.
